Converted amounts (≈) assume the structure as drawn.
How the values were obtained:
[1] = test system: S. aureus ATCC 29,213; experiment: MIC, broth microdilution; assay type: cell-based, Staphylococcus aureus; details: MHB II, 10^6 CFU/ml, 37 °C, 24 h, triplicate
In short: (§1)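 Broth microdilution per CLSI. Strains were freshly plated on LB agar from glycerol stocks; the colistin-resistant lpxD mutant was plated on LB with 10 µg/ml colistin. Inoculum was 10^6 CFU/ml in Mueller Hinton broth II with two-fold dilutions of test compound from 100 to 0.10 µg/ml, incubated at 37 °C for 24 h. MIC was the lowest concentration with no growth.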

[2] = test system: S. aureus MRSA USA 300; experiment: MIC, broth microdilution; assay type: cell-based, Staphylococcus aureus; details: MHB II, 10^6 CFU/ml, 37 °C, 24 h, triplicate
In short: as §1

[3] = test system: P. aeruginosa ATCC 27,853; experiment: MIC, broth microdilution; assay type: cell-based, Pseudomonas aeruginosa; details: MHB II, 10^6 CFU/ml, 37 °C, 24 h, triplicate
In short: as §1

[4] = test system: P. aeruginosa (ST175–1); experiment: MIC, broth microdilution; assay type: cell-based, Pseudomonas aeruginosa; details: MHB II, 10^6 CFU/ml, 37 °C, 24 h, triplicate
In short: as §1

[5] = test system: A. baumannii ATCC 19,606; experiment: MIC, broth microdilution; assay type: cell-based, Acinetobacter baumannii; details: MHB II, 10^6 CFU/ml, 37 °C, 24 h, triplicate
In short: as §1

[6] = test system: A. baumannii IB010; experiment: MIC, broth microdilution; assay type: cell-based, Acinetobacter baumannii; details: MHB II, 10^6 CFU/ml, 37 °C, 24 h, triplicate
In short: as §1

[7] = test system: A. baumannii Ab-1; experiment: MIC, broth microdilution; assay type: cell-based, Acinetobacter baumannii; details: MHB II, 10^6 CFU/ml, 37 °C, 24 h, triplicate
In short: as §1

[8] = test system: K. pneumoniae ATCC 43,816; experiment: MIC, broth microdilution; assay type: cell-based, Klebsiella pneumoniae; details: MHB II, 10^6 CFU/ml, 37 °C, 24 h, triplicate
In short: as §1

[9] = test system: K. pneumoniae CG258; experiment: MIC, broth microdilution; assay type: cell-based, Klebsiella pneumoniae; details: MHB II, 10^6 CFU/ml, 37 °C, 24 h, triplicate
In short: as §1

[10] = test system: E. coli ATCC 25,922; experiment: MIC, broth microdilution; assay type: cell-based, Escherichia coli; details: MHB II, 10^6 CFU/ml, 37 °C, 24 h, triplicate
In short: as §1

[11] = test system: E. coli ESBL 1057.1; experiment: MIC, broth microdilution; assay type: cell-based, Escherichia coli; details: MHB II, 10^6 CFU/ml, 37 °C, 24 h, triplicate
In short: as §1

[12] = test system: S. aureus ATCC 29,213; experiment: Minimum bactericidal concentration; assay type: cell-based, Staphylococcus aureus; details: lowest concentration reducing at least 99.9 % of growth, plated on LB, 37 °C, 24 h, triplicate
[13] = test system: S. aureus MRSA USA 300; experiment: Minimum bactericidal concentration; assay type: cell-based, Staphylococcus aureus; details: lowest concentration reducing at least 99.9 % of growth, plated on LB, 37 °C, 24 h, triplicate
[14] = test system: P. aeruginosa ATCC 27,853; experiment: Minimum bactericidal concentration; assay type: cell-based, Pseudomonas aeruginosa; details: lowest concentration reducing at least 99.9 % of growth, plated on LB, 37 °C, 24 h, triplicate
[15] = test system: P. aeruginosa (ST175–1); experiment: Minimum bactericidal concentration; assay type: cell-based, Pseudomonas aeruginosa; details: lowest concentration reducing at least 99.9 % of growth, plated on LB, 37 °C, 24 h, triplicate
[16] = test system: A. baumannii ATCC 19,606; experiment: Minimum bactericidal concentration; assay type: cell-based, Acinetobacter baumannii; details: lowest concentration reducing at least 99.9 % of growth, plated on LB, 37 °C, 24 h, triplicate
[17] = test system: A. baumannii IB010; experiment: Minimum bactericidal concentration; assay type: cell-based, Acinetobacter baumannii; details: lowest concentration reducing at least 99.9 % of growth, plated on LB, 37 °C, 24 h, triplicate
[18] = test system: A. baumannii Ab-1; experiment: Minimum bactericidal concentration; assay type: cell-based, Acinetobacter baumannii; details: lowest concentration reducing at least 99.9 % of growth, plated on LB, 37 °C, 24 h, triplicate
[19] = test system: K. pneumoniae ATCC 43,816; experiment: Minimum bactericidal concentration; assay type: cell-based, Klebsiella pneumoniae; details: lowest concentration reducing at least 99.9 % of growth, plated on LB, 37 °C, 24 h, triplicate
[20] = test system: K. pneumoniae CG258; experiment: Minimum bactericidal concentration; assay type: cell-based, Klebsiella pneumoniae; details: lowest concentration reducing at least 99.9 % of growth, plated on LB, 37 °C, 24 h, triplicate
[21] = test system: E. coli ATCC 25,922; experiment: Minimum bactericidal concentration; assay type: cell-based, Escherichia coli; details: lowest concentration reducing at least 99.9 % of growth, plated on LB, 37 °C, 24 h, triplicate
[22] = test system: E. coli ESBL 1057.1; experiment: Minimum bactericidal concentration; assay type: cell-based, Escherichia coli; details: lowest concentration reducing at least 99.9 % of growth, plated on LB, 37 °C, 24 h, triplicate
[23] = test system: 11 bacterial strains (S. aureus, P. aeruginosa, A. baumannii, K. pneumoniae, E. coli); experiment: Antimicrobial activity screening, summary over groups of strains; assay type: cell-based; details: 50 µg/ml screen; for growth inhibition of all the strains: Gram-negative and Gram-positive
[24] = test system: 11 bacterial strains; experiment: MBC, summary over all strains; assay type: cell-based; details: highest value over all strains, converted to molar
In short: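 The no-peptide growth well, serially diluted and plated, served as reference. Percent growth was calculated from CFU counts; MBC was the lowest concentration giving ≥99.9 % reduction (CLSI). Triplicate.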

[25] = test system: K. pneumoniae CG258; experiment: Time-kill assay; assay type: cell-based, Klebsiella pneumoniae; details: peptide at 2× MIC
In short: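 Broth without compound was the growth control. Samples taken at 0, 3, 6 and 24 h were diluted and plated on MH II agar for CFU counts. Each curve was run at least in duplicate.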

[26] = test system: P. aeruginosa ST175–1; experiment: Inhibition of biofilm formation; assay type: cell-based, Pseudomonas aeruginosa; details: ¼ MIC
In short: (§2)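 Medium was discarded, wells washed with PBS, and biofilm stained with 1 % crystal violet for 15 min at room temperature. After two PBS washes, stain was eluted in 70 % ethanol and read at 595 nm. SBF = (OD595 − OD595 […])/OD600: weak ≤0.5, moderate 0.5–1, strong >1. Triplicate; Kruskal-Wallis with Dunn's test.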

[27] = test system: A. baumannii ATCC 19,606; experiment: Inhibition of biofilm formation; assay type: cell-based, Acinetobacter baumannii; details: ¼ MIC
In short: as §2

[28] = test system: A. baumannii Ab-1; experiment: Inhibition of biofilm formation; assay type: cell-based, Acinetobacter baumannii; details: ¼ MIC
In short: as §2

[29] = test system: K. pneumoniae ATCC 43,816; experiment: Inhibition of biofilm formation; assay type: cell-based, Klebsiella pneumoniae; details: ¼ MIC
In short: as §2

[30] = test system: E. coli ATCC 25,922; experiment: Inhibition of biofilm formation; assay type: cell-based, Escherichia coli; details: ¼ MIC
In short: as §2

[31] = Stability in human serum; assay type: in vitro ADME; details: 25 % (v/v)
In short: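 Test compound was added to RPMI with human serum pre-equilibrated at 37 °C, giving 333.33 µM final compound and 25 % (v/v) final serum. Mixtures were stirred at 37 °C for 10, 30, 45 or 60 min. Proteins were precipitated with 96 % ethanol, cooled at 4 °C for 15 min and spun at 14,000 g. Supernatants were run on C18 RP-HPLC (TFA/CH3CN gradient, 220 nm); degradation was taken from loss of native peak area. Duplicate.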

[32] = test system: Galleria mellonella larvae; experiment: In vivo toxicity in Galleria mellonella larvae; details: G. mellonella larvae, 50 µg/larvae (10 μl of 5 mg/ml), 30 °C, N=10 per group
In short: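 Sixth-instar Galleria mellonella larvae (200–300 mg) were held in sawdust at 4 °C until use. Groups of ten were injected with 10 μl of test compound, colistin or 0.9 % NaCl saline control into the second rear proleg, then kept at 30 °C.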

[33] = test system: K. pneumoniae CG258; experiment: Inhibition of biofilm formation; assay type: cell-based, Klebsiella pneumoniae; details: ¼ MIC
In short: as §2

Row | Compound | MIC [1] [µg/mL] | MIC [2] [µg/mL] | MIC [3] [µg/mL] | MIC [4] [µg/mL] | MIC [5] [µg/mL] | MIC [6] [µg/mL] | MIC [7] [µg/mL] | MIC [8] [µg/mL] | MIC [9] [µg/mL] | MIC [10] [µg/mL] | MIC [11] [µg/mL] | MBC [12] [µg/mL] | MBC [13] [µg/mL] | MBC [14] [µg/mL] | MBC [15] [µg/mL] | MBC [16] [µg/mL] | MBC [17] [µg/mL] | MBC [18] [µg/mL] | MBC [19] [µg/mL] | MBC [20] [µg/mL] | also measured
1 | CC[C@H](C)[C@H](NC(=O)[C@H](CCCCN)NC(=O)[C@H](CCCCN)NC(=O)[C@H](Cc1ccccc1)NC(=O)[C@H](CC(C)C)NC(=O)[C@H](CCCCN)NC(=O)[C@@H](N)CCCCN)C(=O)N[C@@H](CC(C)C)C(=O)N[C@@H](CCCCN)C(=O)N[C@@H](Cc1ccccc1)C(=O)N[C@@H](CC(C)C)C(N)=O [BP76] | 25 (≈ 17.8 µM) | 50 (≈ 35.6 µM) | 50 (≈ 35.6 µM) | 50 (≈ 35.6 µM) | 6.25 (≈ 4.45 µM) | 25 (≈ 17.8 µM) | 12.5 (≈ 8.9 µM) | 12.5 (≈ 8.9 µM) | 6.25 (≈ 4.45 µM) | 6.25 (≈ 4.45 µM) | 12.5 (≈ 8.9 µM) | 25 (≈ 17.8 µM) | 50 (≈ 35.6 µM) | 50 (≈ 35.6 µM) | 50 (≈ 35.6 µM) | 6.25 (≈ 4.45 µM) | 25 (≈ 17.8 µM) | 12.5 (≈ 8.9 µM) | 12.5 (≈ 8.9 µM) | 6.25 (≈ 4.45 µM) | MBC [21]: 6.25 µg/mL (≈ 4.45 µM); MBC [22]: 12.5 µg/mL (≈ 8.9 µM); growth inhibition of all the strains [23]: ≈ 90%; highest MBC observed [24]: 40 µM; bactericidal activity in time-kill assay ([25]; 6 h): able to reduce growth to bactericidal level; bactericidal activity in time-kill assay ([25]; 24 h): not at 24 h; SBF index compared to BP607 [26]: reduced SBF indices compared to BP607; SBF index compared to BP607 [27]: reduced SBF indices compared to BP607; SBF index compared to BP607 [28]: reduced SBF indices compared to BP607; SBF index compared to BP607 [29]: reduced SBF indices compared to BP607; production of biofilm [30]: reduced production of biofilm; remaining at 1 h, 333.33 µM [31]: 15%; survival after 24h [32]: 100%
2 | CC[C@H](C)[C@H](NC(=O)[C@H](CCCCN)NC(=O)[C@H](CCCCN)NC(=O)[C@H](Cc1ccccc1)NC(=O)[C@H](CC(C)C)NC(=O)[C@H](CCCCN)NC(=O)[C@H](CCCCN)NS(=O)(=O)c1ccc(C)cc1)C(=O)N[C@@H](CC(C)C)C(=O)N[C@@H](CCCCN)C(=O)N[C@@H](CCCCN)C(=O)N[C@@H](CC(C)C)C(N)=O [BP125] | – | – | – | – | – | – | – | – | – | – | – | – | – | – | – | – | – | – | – | – | growth inhibition in all strains except both K. pneumoniae and E. coli ATCC 25,922 [23]: ≥ 83%
3 | CC[C@H](C)[C@H](NC(=O)[C@H](CCCCN)NC(=O)[C@H](CCCCN)NC(=O)[C@@H](Cc1ccccc1)NC(=O)[C@H](CC(C)C)NC(=O)[C@H](CCCCN)NC(=O)[C@@H](N)CCCCN)C(=O)N[C@@H](CC(C)C)C(=O)N[C@@H](CCCCN)C(=O)N[C@@H](Cc1ccc(O)cc1)C(=O)N[C@@H](CC(C)C)C(N)=O [BP143] | – | – | – | – | – | – | – | – | – | – | – | – | – | – | – | – | – | – | – | – | growth inhibition for all Gram-negative strains tested [23]: ≥ 83%
4 | CC[C@H](C)[C@H](NC(=O)[C@H](CCCCN)NC(=O)[C@H](CCCCN)NC(=O)[C@H](Cc1ccccc1)NC(=O)[C@H](CC(C)C)NC(=O)[C@@H](CCCCN)NC(=O)[C@@H](N)CCCCN)C(=O)N[C@@H](CC(C)C)C(=O)N[C@@H](CCCCN)C(=O)N[C@@H](Cc1ccc(O)cc1)C(=O)N[C@@H](CC(C)C)C(N)=O [BP145] | 50 (≈ 35.2 µM) | 50 (≈ 35.2 µM) | 50 (≈ 35.2 µM) | 50 (≈ 35.2 µM) | 6.25 (≈ 4.4 µM) | 25 (≈ 17.6 µM) | 12.5 (≈ 8.8 µM) | 25 (≈ 17.6 µM) | 12.5 (≈ 8.8 µM) | 6.25 (≈ 4.4 µM) | 12.5 (≈ 8.8 µM) | 50 (≈ 35.2 µM) | 50 (≈ 35.2 µM) | 50 (≈ 35.2 µM) | 50 (≈ 35.2 µM) | 12.5 (≈ 8.8 µM) | 25 (≈ 17.6 µM) | 12.5 (≈ 8.8 µM) | 25 (≈ 17.6 µM) | 12.5 (≈ 8.8 µM) | MBC [21]: 6.25 µg/mL (≈ 4.4 µM); MBC [22]: 12.5 µg/mL (≈ 8.8 µM); growth inhibition of all the strains [23]: ≈ 90%; highest MBC observed [24]: 35 µM; bactericidal activity in time-kill assay ([25]; 24 h): bactericidal; SBF index compared to BP607 [26]: reduced SBF indices compared to BP607; SBF index compared to BP607 [27]: reduced SBF indices compared to BP607; SBF index compared to BP607 [28]: reduced SBF indices compared to BP607; SBF index compared to BP607 [29]: reduced SBF indices compared to BP607; biofilm formation [33]: inhibited biofilm formation; remaining at 1 h, 333.33 µM [31]: 35%; survival after 24h [32]: 70%
